Reference: PubChem BioAssay AID1381 (University of Pittsburgh Molecular Library Screening Center, 2008)
Among all 220,000 compounds or so, about 1,000 (0.45%) were called active. This is one part of a sample in which actives are shown more often than they occur.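 The calls were made as follows: active = plate z-score of nuclear minus cytoplasmic receptor signal below a set negative limit, without overly bright fluorescence or cell loss (cut at about -3.5 in these data, passing the limit was not always enough); inactive = the rest, inconclusive results apart.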

Assay: inhibitors of GR-EGFP nuclear translocation, primary screen, dynein cargo transport inhibitor project, imaging, high-content, 3617.4 mouse cells (AID 1381)
Details: stimulated with dexamethasone, 1 µM
Summary of the method: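 Buffer or medium: tet-free, stripped-serum medium; reagent: dexamethasone at 1.0 µM final, 30 min; incubation: 48 h induction, 1 h compound, 30 min dex at 37 °C; measured by: formaldehyde fixation, Hoechst nuclear stain, 10x automated fluorescence imaging; read-out: nuclear-to-cytoplasmic GR-EGFP distribution per well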

[1] = measured here: cell count per field, at 20 µM
[2] = measured here: cytoplasmic GR-EGFP intensity, at 20 µM, stronger effect = higher value
[3] = measured here: nuclear GR-EGFP intensity, at 20 µM, stronger effect = lower value
[4] = measured here: cell count per field, at 50 µM
[5] = measured here: cytoplasmic GR-EGFP intensity, at 50 µM, stronger effect = higher value
[6] = measured here: nuclear GR-EGFP intensity, at 50 µM, stronger effect = lower value

| SMILES | z-score (at 20 µM, stronger effect = lower value) | z-score [1] | z-score [2] | z-score [3] | z-score (at 50 µM, stronger effect = lower value) | z-score [4] | z-score [5] | z-score [6] |
| --- | --- | --- | --- | --- | --- | --- | --- | --- |
| CCN(CC)c1ccc2c(Nc3ccccc3)c(C=O)c(=O)oc2c1 | 1.78 (inactive) | -1.59 | 1.04 | 1.54 |  |  |  |  |
| Cc1ccc(S(=O)(=O)N(C)c2ccc(OCC(=O)NC3=NCCS3)cc2)cc1 | 0.77 (inactive) | -1.53 | 0.171 | 1.46 |  |  |  |  |
| O=C(Nc1ccn(Cc2ccccc2)n1)c1n[nH]c([N+](=O)[O-])c1Cl | 1.15 (inactive) | -1.23 | -0.194 | 0.757 |  |  |  |  |
| O=C(Nc1ccccc1)c1nnsc1S(=O)(=O)c1ccc(Cl)cc1 | -5.03 (active) | 0.905 | 0.759 | -1.85 |  |  |  |  |
| COC(=O)c1cc(C(=O)N(Cc2ccccc2)c2ccccn2)cc([N+](=O)[O-])c1 | -0.154 (inactive) | -0.0688 | -0.223 | -0.31 |  |  |  |  |
| O=C(CCl)N(Cc1cccc([N+](=O)[O-])c1)c1cccc(Cl)c1 | -4.69 (active) | -1.23 | 2.38 | -2.48 |  |  |  |  |
| C/C(CC(=O)Nc1cccc(F)c1)=N\NC(=O)C(=O)NC1CCCCC1 | -0.0686 (inactive) | 0.185 | -0.304 | -0.00364 |  |  |  |  |
| Cc1ccc(CNC(=O)Cn2c(=O)c3sccc3n(Cc3cccc([N+](=O)[O-])c3)c2=O)cc1 | -0.763 (inactive) | 0.845 | -0.184 | -0.435 |  |  |  |  |
| COc1ccc2c(c1)cc1n2CCN=C1NN | 1.67 (inactive) | -0.465 | -0.0728 | 0.848 |  |  |  |  |
| COC(=O)c1ccc(Sc2ccc(F)cc2)c(N)c1 | 0.257 (inactive) | 0.499 | -0.377 | 0.132 |  |  |  |  |
| O=C(NNC(=O)c1ccccc1[N+](=O)[O-])Nc1ccccc1C(F)(F)F | -1.96 (inactive) | 0.934 | -0.0968 | -0.966 |  |  |  |  |
| O=C1c2ccccc2C(=O)N1Cc1cc(-c2ccccc2Cl)no1 | -0.0385 (inactive) | -0.0908 | -0.215 | 0.196 |  |  |  |  |
| N#CC1=C(N)Oc2c(sc3ccccc23)C1c1ccco1 (stereo unspecified) | -0.943 (inactive) | 0.511 | 0.878 | 0.0658 |  |  |  |  |
| Cc1nc(-c2ccccc2)sc1C(=O)/C=C/c1ccccc1 | -2.15 (inactive) | 0.685 | -0.0664 | -0.902 |  |  |  |  |
| O=C(/C=C/c1cnc2ccccc2n1)NC1CCCCCC1 | 0.072 (inactive) | -0.372 | -0.262 | -0.0867 |  |  |  |  |
| COc1cccc(C(=O)Oc2cc(C)[nH]c(=O)c2[N+](=O)[O-])c1 | 1.66 (inactive) | -1.05 | -0.136 | 0.869 |  |  |  |  |
| CN(CCc1ccccn1)C(=O)CCC1CCCN(Cc2ccccc2OC(F)F)C1 (stereo unspecified) | -0.0542 (inactive) | 0.0326 | -0.306 | 0.247 |  |  |  |  |

| SMILES | z-score (at 20 µM, stronger effect = lower value) | z-score [1] | z-score [2] | z-score [3] | z-score (at 50 µM, stronger effect = lower value) | z-score [4] | z-score [5] | z-score [6] |
| --- | --- | --- | --- | --- | --- | --- | --- | --- |
| COc1cc2c(cc1OC)C(C(C)C)=NC(C)(C)C2 |  |  |  |  | 1.53 (inactive) | -0.94 | -0.084 | 1.55 |
| Cc1ccc(O)c(CCc2ccccc2)n1 | 0.491 (inactive) | -0.946 | -0.202 | 0.586 |  |  |  |  |
| COc1ccc(CCNC(=O)c2ccc(CS(=O)(=O)c3ccc(Br)cc3)o2)cc1OC | 0.736 (inactive) | 0.162 | -0.215 | 0.28 |  |  |  |  |
| Cn1c(=O)c([N+](=O)[O-])c(Oc2ccccc2)c2ccccc21 | -6.51 (active) | 0.669 | 1.62 | -2.76 |  |  |  |  |
| COc1ccccc1NC(=O)c1ccc(C)s1 |  |  |  |  | 0.335 (inactive) | -0.862 | -0.265 | 0.226 |
| Nc1ccccc1SC(C[N+](=O)[O-])c1ccccc1 (stereo unspecified) | -4.57 (active) | -0.167 | 2.56 | -1.84 |  |  |  |  |
| CN1CCN(C(=O)/C(=C\c2cccs2)NC(=O)c2cccs2)CC1 | -0.757 (inactive) | 1.17 | -0.214 | -0.212 |  |  |  |  |
| O=C(Nc1ccc(N2CCOCC2)cc1)c1ccc2c(c1)OCO2 | 1.56 (inactive) | -0.797 | -0.257 | 0.727 |  |  |  |  |
| O=S1(=O)CCC(NC(=S)SCc2ccccc2Br)C1 (stereo unspecified) | -3.97 (active) | -0.868 | 1.57 | -1.78 |  |  |  |  |
| Nc1ccccc1Sc1ccc(C(F)(F)F)cc1[N+](=O)[O-] | -0.595 (inactive) | 0.488 | -0.213 | -0.319 |  |  |  |  |
| COC(=O)/C=C\C(=O)Nc1cccc([N+](=O)[O-])c1 | -4.05 (active) | -0.741 | 1.08 | -2.26 |  |  |  |  |
| OCC(CO)(CO)NCc1ccc(-c2ccccc2)cc1 | -0.998 (inactive) | 0.791 | -0.231 | -0.299 |  |  |  |  |
| COc1cccc(-c2ccc(SCC(=O)N3CCN(c4ccccc4)CC3)nn2)c1 | 1.32 (inactive) | -1.03 | -0.273 | 1.04 |  |  |  |  |
| CC1CCN(C(=O)c2ccc(CSc3ccc(Cl)cc3)cc2)CC1 | -0.555 (inactive) | 0.71 | -0.258 | -0.29 |  |  |  |  |
| COc1ccc(C(CCN(Cc2ccc(OC)c(OC)c2)C(=O)CCl)c2ccccc2)cc1 (stereo unspecified) | -5.18 (active) | -0.271 | 0.893 | -2.94 |  |  |  |  |
| Cc1nn(C)c(Oc2ccccc2)c1[N+](=O)[O-] | -0.413 (inactive) | 0.292 | -0.104 | 0.119 |  |  |  |  |
| O=C(Nc1ccccc1)OCc1cc(-c2ccc(Cl)cc2)on1 | 1.93 (inactive) | -1.86 | -0.165 | 1.78 |  |  |  |  |
